Test results from ChEMBL document CHEMBL3612040, “Discovery of Selective Small Molecule Inhibitors of Monoacylglycerol Acyltransferase 3” (J Med Chem, 2015).
The source made the active and inactive calls. No cut-off for these calls is given here.

Columns and labels:
[1] = Apparent permeability in RRCK cells; assay type: ADME, cell-based, Canis lupus familiaris, MDCKII-LE; conditions: dog, MDCK
[2] = Intrinsic clearance in human liver microsomes; assay type: ADME; conditions: read-out: CLH
[3] = Lipophilicity, logD of the compound at pH 7.4; assay type: physicochemical; conditions: buffer
How it was run: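 Shake-flask octanol:water partition at pH 7.4, with MS analysis of samples.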

Hepatocyte = test: Drug metabolism in human hepatocytes assessed as compound oxidation; assay type: ADME, cell-based
[4] = Systemic clearance in mouse at 1 mg/kg, iv; assay type: ADME, organism-based; conditions: in vivo
How it was run: (§1)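 Single 1 mg/kg intravenous dose in mice; systemic clearance, volume of distribution and effective half-life derived from plasma pharmacokinetics.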

[5] = AUClast in mouse at 5 mg/kg, po; assay type: ADME, organism-based; design: dose 5 mg/kg, route oral, time 0 - last; conditions: in vivo
Mus musculus [6] = test: (§2) In-vivo inhibition of MGAT3-mediated TAG synthesis in human MGAT3 transgenic mouse assessed as reduction in incorporation of glycerol-d8 in to triolein expressed as atom percent excess at 200 mg/kg, po dosed 1 hr before of 100 mg/kg, iv glycerol-d8 and measured 30 mins post glycerol-d8 dosing by LC-MS method; assay type: functional, organism-based
How it was run: (§3)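 Fed mice (wild type or human MOGAT3 transgenic), studied 8 AM–12 PM. Oral dosing in 0.5% methyl cellulose in saline, alone or with DGAT1 inhibitor (30 mg/kg) and DGAT2 inhibitor (10 mg/kg). After 1 h, 100 mg/kg uniformly labelled D8-glycerol (10 mg/mL in saline) given by tail vein. EDTA plasma taken 30 min later; D5-glycerol enrichment in triolein (18:1/18:1/18:1) measured by LC/MS, reported as mean atom percent excess ± SE.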

HepG2 = test: Toxicity in human HepG2 cells up to 300 uM incubated for 72 hrs; assay type: cell-based; conditions: hepg2, 72 h
How it was run: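 HepG2 cells incubated with compound up to 300 µM for 72 hours.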

Mus musculus [7] = test: as §2, with “dosing and co-treated with 30 mg/kg for DGAT1 inhibitor-12 and 10 mg/kg for DGAT2 inhibitor-13” for “dosing”; assay type: functional, organism-based
How it was run: (§4)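 Fed mice (wild type or human MOGAT3 transgenic) were studied between 8 AM and 12 PM. Inhibitors were given orally in 0.5% methyl cellulose in saline. After 1 h, D8-glycerol (10 mg/mL in saline) was injected into the tail vein. Blood was taken into EDTA 30 min later and plasma lipids extracted. D5-glycerol in triolein (18:1/18:1/18:1) was measured by LC/MS as atom percent excess, mean ± SE.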

Salmonella typhimurium = test: Genotoxicity in Salmonella typhimurium by Amest test; assay type: toxicity, organism-based; conditions: salmonella enterica subsp. enterica serovar typhimurium
[8] = target: T1, Diacylglycerol O-acyltransferase 2 (Homo sapiens, UniProt Q96PD7); test: Inhibition of DGAT2 (unknown origin) using [1-14C]decanoyl-CoA and didecanoyl-sn-glycerol substrates incubated for 40 mins
T1 sequence (Q96PD7 whole entry): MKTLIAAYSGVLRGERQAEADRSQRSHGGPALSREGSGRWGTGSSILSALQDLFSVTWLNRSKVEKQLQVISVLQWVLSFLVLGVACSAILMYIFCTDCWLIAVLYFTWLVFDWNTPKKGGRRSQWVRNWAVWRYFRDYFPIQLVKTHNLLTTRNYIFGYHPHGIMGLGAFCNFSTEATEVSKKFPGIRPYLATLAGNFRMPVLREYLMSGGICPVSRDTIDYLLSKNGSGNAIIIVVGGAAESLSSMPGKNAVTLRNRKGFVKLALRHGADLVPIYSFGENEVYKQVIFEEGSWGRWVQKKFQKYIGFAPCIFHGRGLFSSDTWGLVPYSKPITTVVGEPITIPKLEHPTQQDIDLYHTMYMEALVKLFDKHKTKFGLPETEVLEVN
How it was run: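 DGAT2 membrane fraction (0.01 mg/mL) in 100 mM Hepes-NaOH pH 7.4, 20 mM MgCl2, 200 nM MAFP. Compound first held 20 min with 0.04% fatty-acid-free BSA, then preincubated 120 min at RT with enzyme. Started with 30 µM [1-14C]decanoyl-CoA and 125 µM 1,2-didecanoyl-sn-glycerol; ran 40 min at RT, acid-stopped. Labelled TAG read by scintillation after phase partitioning.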

Cytochrome P450 2D6 = Cytochrome P450 2D6 (Homo sapiens, UniProt P10635); test: Inhibition of human CYP2D6; assay type: ADME
Cytochrome P450 2C9 = Cytochrome P450 2C9 (Homo sapiens, UniProt P11712); test: Inhibition of human CYP2C9; assay type: ADME
[9] = Half life in mouse at 1 mg/kg, iv; assay type: ADME, organism-based; conditions: in vivo; how it was run: as §1
[10] = target: T2, Diacylglycerol O-acyltransferase 1 (Homo sapiens, UniProt O75907); test: Inhibition of DGAT1 (unknown origin) assessed as effect on incorporation of [1-14C]decanoyl moiety into TG using [1-14C]decanoyl-CoA and 1,2-didecanoyl-sn-glycerol as substrates
T2 sequence (O75907 whole entry): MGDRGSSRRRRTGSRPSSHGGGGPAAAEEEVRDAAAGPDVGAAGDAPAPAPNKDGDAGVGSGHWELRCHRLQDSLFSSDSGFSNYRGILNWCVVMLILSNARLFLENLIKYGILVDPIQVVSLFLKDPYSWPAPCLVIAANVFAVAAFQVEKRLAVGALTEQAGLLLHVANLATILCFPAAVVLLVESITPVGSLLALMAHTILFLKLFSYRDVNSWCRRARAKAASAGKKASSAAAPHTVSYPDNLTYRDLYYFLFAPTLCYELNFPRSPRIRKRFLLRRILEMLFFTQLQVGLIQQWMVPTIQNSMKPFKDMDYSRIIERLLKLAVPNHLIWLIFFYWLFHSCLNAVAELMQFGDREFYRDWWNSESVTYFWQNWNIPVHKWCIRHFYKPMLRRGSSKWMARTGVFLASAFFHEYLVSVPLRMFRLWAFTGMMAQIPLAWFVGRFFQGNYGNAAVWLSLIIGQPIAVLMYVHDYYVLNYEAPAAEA

[11] = Cmax in mouse at 5 mg/kg, po; assay type: ADME, organism-based; design: dose 5 mg/kg, route oral; conditions: in vivo
[12] = Volume of distribution in mouse at 1 mg/kg, iv; assay type: ADME, organism-based; conditions: in vivo; how it was run: as §1
[13] = Oral bioavailability in mouse at 5 mg/kg; assay type: ADME, organism-based; conditions: in vivo
[14] = target: Voltage-gated inwardly rectifying potassium channel KCNH2 (Homo sapiens, UniProt Q12809); test: Inhibition of human ERG
Cytochrome P450 3A4 = Cytochrome P450 3A4 (Homo sapiens, UniProt P08684); test: Inhibition of human CYP3A4; assay type: ADME
[15] = target: T3, Peroxisome proliferator-activated receptor gamma (Homo sapiens, UniProt P37231); test: Inhibition of PPARgamma (unknown origin)
T3 sequence (P37231 whole entry): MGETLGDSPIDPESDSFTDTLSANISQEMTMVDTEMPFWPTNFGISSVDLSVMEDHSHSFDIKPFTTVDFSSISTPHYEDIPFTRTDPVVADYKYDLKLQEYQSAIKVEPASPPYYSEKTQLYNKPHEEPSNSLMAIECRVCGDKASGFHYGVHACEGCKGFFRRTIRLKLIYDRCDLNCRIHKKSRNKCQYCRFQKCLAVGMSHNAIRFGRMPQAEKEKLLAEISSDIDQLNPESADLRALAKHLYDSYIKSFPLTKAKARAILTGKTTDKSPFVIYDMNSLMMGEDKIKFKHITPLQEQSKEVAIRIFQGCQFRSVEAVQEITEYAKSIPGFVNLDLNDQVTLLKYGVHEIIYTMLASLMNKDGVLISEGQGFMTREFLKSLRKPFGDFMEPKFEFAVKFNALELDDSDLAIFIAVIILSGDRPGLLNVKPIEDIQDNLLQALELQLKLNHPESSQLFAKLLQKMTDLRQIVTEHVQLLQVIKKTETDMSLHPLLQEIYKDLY

[16] = Genotoxicity in micronucleus (unknown origin) by micronucleus assay
Cytochrome P450 1A2 = target: T4, Cytochrome P450 1A2 (Homo sapiens, UniProt P05177); test: Inhibition of human CYP1A2; assay type: ADME
T4 sequence (P05177 whole entry): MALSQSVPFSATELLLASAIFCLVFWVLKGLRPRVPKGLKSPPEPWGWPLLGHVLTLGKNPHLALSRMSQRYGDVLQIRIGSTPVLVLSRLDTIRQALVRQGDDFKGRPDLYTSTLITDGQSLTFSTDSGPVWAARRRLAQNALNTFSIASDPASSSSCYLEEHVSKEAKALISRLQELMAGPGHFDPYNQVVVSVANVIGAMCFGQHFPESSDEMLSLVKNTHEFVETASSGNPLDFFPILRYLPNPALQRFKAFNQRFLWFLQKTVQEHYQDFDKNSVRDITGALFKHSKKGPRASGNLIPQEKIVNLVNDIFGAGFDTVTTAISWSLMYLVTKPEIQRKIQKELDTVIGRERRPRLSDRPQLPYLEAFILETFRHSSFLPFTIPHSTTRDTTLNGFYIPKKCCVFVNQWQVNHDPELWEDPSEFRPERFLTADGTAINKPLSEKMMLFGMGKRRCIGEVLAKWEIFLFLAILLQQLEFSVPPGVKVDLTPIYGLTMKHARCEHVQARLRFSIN

Cytochrome P450 2C8 = target: T5, Cytochrome P450 2C8 (Homo sapiens, UniProt P10632); test: Inhibition of human CYP2C8; assay type: ADME
T5 sequence (P10632 whole entry): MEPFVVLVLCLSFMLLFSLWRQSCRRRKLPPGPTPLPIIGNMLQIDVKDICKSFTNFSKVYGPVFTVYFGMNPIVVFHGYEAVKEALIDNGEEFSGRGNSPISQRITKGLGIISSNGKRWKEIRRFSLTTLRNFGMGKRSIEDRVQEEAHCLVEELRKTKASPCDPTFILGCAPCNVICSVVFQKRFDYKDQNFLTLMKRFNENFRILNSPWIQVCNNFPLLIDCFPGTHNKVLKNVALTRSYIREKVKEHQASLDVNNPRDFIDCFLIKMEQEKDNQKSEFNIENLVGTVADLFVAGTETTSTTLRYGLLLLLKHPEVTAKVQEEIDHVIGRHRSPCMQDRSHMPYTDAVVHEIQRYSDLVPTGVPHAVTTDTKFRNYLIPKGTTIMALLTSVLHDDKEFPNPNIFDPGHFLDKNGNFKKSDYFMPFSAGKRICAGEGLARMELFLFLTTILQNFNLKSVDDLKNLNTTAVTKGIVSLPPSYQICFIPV

Mus musculus [17] = test: (§5) Effect on incorporation of glycerol-d8 into triolein in wild type mouse by measuring atom percent excess at 200 mg/kg, po dosed 1 hr before of 100 mg/kg, iv glycerol-d8 and measured 30 mins post glycerol-d8 dosing by LC-MS method; assay type: functional, organism-based; how it was run: as §3
Mus musculus [18] = test: as §5, with “dosing and co-treated with 30 mg/kg for DGAT1 inhibitor-12 and 10 mg/kg for DGAT2 inhibitor-13” for “dosing”; assay type: functional, organism-based; how it was run: as §4

Cytochrome P450 3A4, sequence (P08684 whole entry): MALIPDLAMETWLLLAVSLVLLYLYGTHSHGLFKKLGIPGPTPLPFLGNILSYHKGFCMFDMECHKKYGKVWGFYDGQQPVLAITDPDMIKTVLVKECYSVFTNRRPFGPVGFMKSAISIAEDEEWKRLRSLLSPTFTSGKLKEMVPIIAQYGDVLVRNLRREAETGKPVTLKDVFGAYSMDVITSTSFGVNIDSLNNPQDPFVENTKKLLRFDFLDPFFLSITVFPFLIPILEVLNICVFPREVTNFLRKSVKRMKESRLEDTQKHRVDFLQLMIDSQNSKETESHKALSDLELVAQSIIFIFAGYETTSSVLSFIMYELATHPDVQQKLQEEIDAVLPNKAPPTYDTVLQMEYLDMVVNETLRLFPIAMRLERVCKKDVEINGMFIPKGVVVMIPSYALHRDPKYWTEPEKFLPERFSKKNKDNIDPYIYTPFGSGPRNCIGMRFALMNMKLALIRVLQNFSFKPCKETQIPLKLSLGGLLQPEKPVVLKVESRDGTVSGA
Voltage-gated inwardly rectifying potassium channel KCNH2, sequence (Q12809 whole entry): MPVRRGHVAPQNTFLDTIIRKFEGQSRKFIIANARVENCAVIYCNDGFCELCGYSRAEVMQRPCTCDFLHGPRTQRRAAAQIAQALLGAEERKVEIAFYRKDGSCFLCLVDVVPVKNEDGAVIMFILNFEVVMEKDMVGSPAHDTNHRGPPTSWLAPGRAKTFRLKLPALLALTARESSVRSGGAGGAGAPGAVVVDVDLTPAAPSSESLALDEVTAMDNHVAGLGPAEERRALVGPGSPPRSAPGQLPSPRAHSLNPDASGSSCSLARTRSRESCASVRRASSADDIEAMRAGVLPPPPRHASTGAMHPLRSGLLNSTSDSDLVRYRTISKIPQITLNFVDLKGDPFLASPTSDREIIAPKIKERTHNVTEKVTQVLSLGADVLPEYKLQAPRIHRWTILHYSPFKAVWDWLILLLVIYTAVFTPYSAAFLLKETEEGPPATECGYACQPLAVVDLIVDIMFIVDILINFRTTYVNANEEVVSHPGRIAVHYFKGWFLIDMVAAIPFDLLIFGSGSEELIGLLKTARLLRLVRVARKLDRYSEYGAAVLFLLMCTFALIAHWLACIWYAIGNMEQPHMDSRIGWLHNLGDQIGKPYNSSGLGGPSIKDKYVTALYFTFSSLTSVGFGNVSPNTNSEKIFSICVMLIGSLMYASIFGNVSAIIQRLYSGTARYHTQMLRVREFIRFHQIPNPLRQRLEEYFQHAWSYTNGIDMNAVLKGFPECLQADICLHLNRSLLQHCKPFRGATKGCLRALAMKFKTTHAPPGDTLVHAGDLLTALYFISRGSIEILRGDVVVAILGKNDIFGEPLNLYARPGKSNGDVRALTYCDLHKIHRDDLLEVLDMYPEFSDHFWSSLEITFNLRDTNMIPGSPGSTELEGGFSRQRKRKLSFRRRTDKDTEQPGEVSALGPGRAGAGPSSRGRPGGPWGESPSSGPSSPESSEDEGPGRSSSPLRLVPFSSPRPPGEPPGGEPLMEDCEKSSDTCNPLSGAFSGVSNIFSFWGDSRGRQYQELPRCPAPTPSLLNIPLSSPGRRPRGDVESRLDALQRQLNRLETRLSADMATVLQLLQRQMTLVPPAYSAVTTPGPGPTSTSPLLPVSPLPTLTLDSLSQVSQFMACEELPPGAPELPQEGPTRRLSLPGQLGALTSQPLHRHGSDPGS
Cytochrome P450 2C9, sequence (P11712 whole entry): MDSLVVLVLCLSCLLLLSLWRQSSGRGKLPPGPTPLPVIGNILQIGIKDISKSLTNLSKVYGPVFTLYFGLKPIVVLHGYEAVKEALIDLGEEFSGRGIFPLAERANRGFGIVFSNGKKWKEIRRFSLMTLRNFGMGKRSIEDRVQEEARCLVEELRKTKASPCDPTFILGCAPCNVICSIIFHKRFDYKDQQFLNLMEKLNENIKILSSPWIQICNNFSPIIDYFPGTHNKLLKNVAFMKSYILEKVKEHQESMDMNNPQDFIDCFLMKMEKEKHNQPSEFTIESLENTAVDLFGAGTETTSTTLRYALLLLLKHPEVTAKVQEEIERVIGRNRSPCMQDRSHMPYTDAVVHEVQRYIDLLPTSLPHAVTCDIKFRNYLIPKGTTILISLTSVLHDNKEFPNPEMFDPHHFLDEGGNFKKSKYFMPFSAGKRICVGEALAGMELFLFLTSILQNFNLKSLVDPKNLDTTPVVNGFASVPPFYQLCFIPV
Cytochrome P450 2D6, sequence (P10635 whole entry): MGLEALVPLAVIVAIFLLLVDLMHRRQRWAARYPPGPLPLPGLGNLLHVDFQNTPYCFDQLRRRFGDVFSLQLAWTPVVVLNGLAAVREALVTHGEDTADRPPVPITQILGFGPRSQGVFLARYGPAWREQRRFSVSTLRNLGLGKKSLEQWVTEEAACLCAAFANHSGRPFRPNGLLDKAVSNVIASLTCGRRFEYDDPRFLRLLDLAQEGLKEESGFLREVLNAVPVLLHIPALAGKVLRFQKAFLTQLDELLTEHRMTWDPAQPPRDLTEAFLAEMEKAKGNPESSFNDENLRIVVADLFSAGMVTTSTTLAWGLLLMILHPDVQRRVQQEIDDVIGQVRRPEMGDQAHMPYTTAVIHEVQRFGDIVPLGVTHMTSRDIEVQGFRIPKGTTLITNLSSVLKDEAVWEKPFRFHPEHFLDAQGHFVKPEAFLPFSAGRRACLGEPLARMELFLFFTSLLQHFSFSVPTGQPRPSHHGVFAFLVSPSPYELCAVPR

Compound: COc1cccc(CC(=O)N2Cc3ccc(S(=O)(=O)N(C)CCc4cccc(F)c4)cc3C2)c1
- Papp [1]: 4 ×10⁻⁶ cm/s
- microsomal CLint [2]: > 320 µL/min/mg
- logD [3]: 3.9

Compound: COc1cccc(CC(=O)N2Cc3ccc(S(=O)(=O)Nc4cnn(C)n4)cc3C2)c1
- Papp [1]: 1 ×10⁻⁶ cm/s
- microsomal CLint [2]: < 8 µL/min/mg
- logD [3]: 0.2

Compound: COc1cccc(CC(=O)N2Cc3ccc(S(=O)(=O)Nc4cnn(C5CCOCC5)n4)cc3C2)c1
- Papp [1]: 5 ×10⁻⁶ cm/s
- Stability (Hepatocyte): Stable
- microsomal CLint [2]: < 8 µL/min/mg
- logD [3]: 0.9

Compound: COc1cccc(CC(=O)N2Cc3ccc(S(=O)(=O)Nc4cnn(C5CCC5)n4)cc3C2)c1
- clearance [4]: 1.4 mL/min/kg
- AUC(0-t) [5]: 27000 ng·h/mL
- inhibition (Mus musculus [6]): inactive
- Activity (HepG2): Non-toxic
- inhibition (Mus musculus [7]): Active
- Papp [1]: 12 ×10⁻⁶ cm/s
- Activity (Salmonella typhimurium): Non-toxic
- IC50 [8]: > 100 µM
- inhibition (INH) (Cytochrome P450 2D6): Not Active
- inhibition (INH) (Cytochrome P450 2C9): Not Active
- half-life [9]: 1.4 h
- IC50 [10]: > 50 µM
- Cmax [11]: 9300 ng/mL
- Vd [12]: 0.17 L/kg
- bioavailability [13]: 74%
- inhibition (INH) [14]: Not Active
- microsomal CLint [2]: 22 µL/min/mg
- inhibition (INH) (Cytochrome P450 3A4): Not Active
- IC50 [15]: 4 µM
- Activity [16]: Non-toxic
- logD [3]: 1.7
- inhibition (INH) (Cytochrome P450 1A2): Not Active
- inhibition (INH) (Cytochrome P450 2C8): Not Active
- Activity (Mus musculus [17]): inactive
- Activity (Mus musculus [18]): inactive

Compound: COc1cccc(CC(=O)N2Cc3ccc(S(=O)(=O)Nc4cnn(C5CC(F)(F)C5)n4)cc3C2)c1
- Papp [1]: 7 ×10⁻⁶ cm/s
- microsomal CLint [2]: < 8 µL/min/mg
- logD [3]: 1.5
